ChEMBL document CHEMBL1122206, “Use of adenine nucleotide derivatives to assess the potential of exo-active-site-directed reagents as species- or isozyme-specific enzyme inactivators. 5. Interactions of adenosine 5'-triphosphate derivatives with rat pyruvate kinases, Escherichia coli thymidine kinase, and yeast and rat …” (1982)

Experiments:
[1] = biological target: T1, Hexokinase-3 (Rattus norvegicus) (UniProt P27926); test: Substrate activity for rat hexokinase III as 1:1 Mg complex at 5.0 mM
T1 sequence (whole entry): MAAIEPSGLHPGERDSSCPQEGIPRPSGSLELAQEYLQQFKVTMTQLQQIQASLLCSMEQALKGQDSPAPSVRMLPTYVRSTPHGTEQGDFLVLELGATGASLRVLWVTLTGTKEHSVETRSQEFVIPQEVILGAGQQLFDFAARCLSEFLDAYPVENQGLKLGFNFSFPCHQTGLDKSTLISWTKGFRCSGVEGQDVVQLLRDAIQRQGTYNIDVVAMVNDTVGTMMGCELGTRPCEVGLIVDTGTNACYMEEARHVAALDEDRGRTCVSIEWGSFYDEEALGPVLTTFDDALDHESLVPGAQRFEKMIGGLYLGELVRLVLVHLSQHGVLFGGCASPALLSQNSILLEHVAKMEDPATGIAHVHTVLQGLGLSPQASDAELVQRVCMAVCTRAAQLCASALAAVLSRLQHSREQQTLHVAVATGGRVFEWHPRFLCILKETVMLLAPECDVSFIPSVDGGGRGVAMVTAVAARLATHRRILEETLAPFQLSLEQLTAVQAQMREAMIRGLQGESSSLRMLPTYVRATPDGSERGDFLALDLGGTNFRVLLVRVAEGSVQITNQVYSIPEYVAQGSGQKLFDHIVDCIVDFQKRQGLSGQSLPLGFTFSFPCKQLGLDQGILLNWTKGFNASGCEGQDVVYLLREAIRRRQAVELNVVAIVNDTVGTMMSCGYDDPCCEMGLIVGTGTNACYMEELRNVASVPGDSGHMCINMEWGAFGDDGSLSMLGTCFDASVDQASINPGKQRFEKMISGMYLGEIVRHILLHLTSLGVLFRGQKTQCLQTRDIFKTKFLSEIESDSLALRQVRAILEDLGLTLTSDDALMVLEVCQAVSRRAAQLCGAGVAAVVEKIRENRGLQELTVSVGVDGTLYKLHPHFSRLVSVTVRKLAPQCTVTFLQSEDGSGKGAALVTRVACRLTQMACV
In short: (§1)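 Hexokinase activity read at 22 °C as A340 change, coupled to glucose-6-phosphate dehydrogenase, in 0.05 M Tris-HCl pH 7.6 with 6.6 mM MgCl2, 10 mM α-D-glucose and 0.93 mM NADP. Donor was 5.0 mM MgATP derivative (1:1 Mg complex) in place of ATP. Yeast HK was isoelectric-focused. Rat HK I and III came from electrofocused liver extract, HK II from dialysed muscle extract.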

Saccharomyces cerevisiae [2] = test: Substrate activity against yeast hexokinase as 1:1 Mg complexes at 5.0 mM; in short: as §1
[3] = Compound was tested for substrate constants with yeast hexokinase. Maximal velocity Vmax was reported
In short: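 Hexokinase KM and Vmax taken from linear double-reciprocal plots of initial velocity vs. nucleotide level. Assays at 22 °C, coupled to glucose-6-phosphate dehydrogenase (A340), in 0.05 M Tris-HCl pH 7.6 with 6.6 mM MgCl2, 10 mM glucose and 0.93 mM NADP. Yeast HK was isoelectric-focused. Rat HK I and III came from liver, HK II from muscle (male Sprague-Dawley).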

Saccharomyces cerevisiae [4] = test: Compound was tested for time dependent inhibition of hexokinase activity after 6 hr, at 0 degrees celsius, with 10 mM ATP derivative in yeast hexokinase
[5] = biological target: T1, Hexokinase-3 (Rattus norvegicus); test: Time dependent inhibition of Hexokinase type III activity after 6 h, at 22 degrees celsius, at 5 mM
[6] = biological target: Thymidine kinase (Escherichia coli) (UniProt P23331); test: Compound was tested for the loss of thymidine kinase activity from Escherichia coli after 6 hr at 0 degrees C at 10 mM
Thymidine kinase (Escherichia coli), sequence (P23331 whole entry, looked up): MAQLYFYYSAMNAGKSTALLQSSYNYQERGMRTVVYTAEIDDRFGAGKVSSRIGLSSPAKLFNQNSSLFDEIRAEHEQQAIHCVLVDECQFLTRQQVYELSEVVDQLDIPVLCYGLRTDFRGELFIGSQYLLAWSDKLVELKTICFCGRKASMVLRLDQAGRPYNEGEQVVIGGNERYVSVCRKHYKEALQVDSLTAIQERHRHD

Nc1ncnc2c1ncn2[C@@H]1O[C@H](COP(=O)(O)OP(=O)(O)OP(=O)(O)O)[C@@H](O)[C@H]1O
Relative velocity [1]: 1
Relative velocity (Saccharomyces cerevisiae [2]): 1
Vmax [3]: 100%
inhibition (Saccharomyces cerevisiae [4]): 0%
inhibition [5]: 0%
inhibition [6]: 0%
